# NF-kB neuron act: activators of NF-kB expression in neurons, primary screen, cell-based, HTS; human neuronal cells, NF-kB reporter expression; hits give high values; fold change at 12.5 µM; 190,000 compounds, 1.6% hits; in the data active = fold change above about 3.3
# FLuc act counter: FLuc activators, initial screening, artefact control for FLuc-dependent activation tests, biochemical, ATPlite luminescence; 200,000 tested, under 10 active; AID 1027, 2008; Luciferin 4-monooxygenase (Photinus pyralis), P08659; activation factor at 10 µM; ATPlite luciferase biochemical, 10 min; 0 = ATP-free wells, 1 = DMSO control;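 active = luciferase activation factor, scaled between plate controls, of at least 2 with compound at 10 µM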
# Target sequence (P08659 whole entry, looked up): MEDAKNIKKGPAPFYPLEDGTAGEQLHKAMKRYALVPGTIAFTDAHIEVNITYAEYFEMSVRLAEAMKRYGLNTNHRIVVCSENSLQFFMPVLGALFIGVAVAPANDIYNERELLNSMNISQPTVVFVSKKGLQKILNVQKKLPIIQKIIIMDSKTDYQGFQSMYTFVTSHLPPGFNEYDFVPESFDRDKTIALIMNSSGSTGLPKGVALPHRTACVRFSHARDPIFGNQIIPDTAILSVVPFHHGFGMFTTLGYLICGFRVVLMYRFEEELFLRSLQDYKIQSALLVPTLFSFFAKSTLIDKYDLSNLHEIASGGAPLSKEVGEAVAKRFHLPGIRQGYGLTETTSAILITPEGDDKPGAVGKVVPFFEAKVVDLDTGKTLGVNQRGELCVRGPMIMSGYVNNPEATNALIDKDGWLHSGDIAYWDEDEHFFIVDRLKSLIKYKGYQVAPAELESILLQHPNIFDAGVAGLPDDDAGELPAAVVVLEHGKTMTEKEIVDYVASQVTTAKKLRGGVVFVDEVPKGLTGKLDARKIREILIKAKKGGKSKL
#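 test system = cell-free luciferase reagent | medium = PBS as buffer for the ATP substrate | dosing = test compounds dosed from 2 mM stocks in 100% DMSO | incubation = 10 min at ambient temperature | detection = luminescence measurement of luciferase light output | benchmarks = low control with PBS replacing ATP, high control enzyme plus ATP without compound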
# STAT1 activator: STAT1 signaling activators, primary screen, cell-based, HTS, luciferase reporter; 200,000 compounds, 2.6% hits; AID 932, 2007; activation (% of control), % at 5.5 µM; NIH 3T3 STAT1-luciferase reporter, IFN-gamma, luminescence; 100% = IFN-gamma alone, no compound;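 active = activation above the screen-wide mean activation plus 3 SD, cut at about 130% in these data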;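 also: raw ratio to IFN-gamma control signal so 100% means no change and 0% no light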
# APP 5'UTR act: activators of APP 5'UTR luciferase reporter, primary screen, SH-SY5Y cells | activation, % at 2 µM | AID 1276, 2008 | 190,000 compounds, 1% hits | SH-SY5Y APP 5'UTR luciferase reporter, luminescence; zero percent = DMSO vehicle wells;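 active = activation above a set limit, based on mean plus 3 SD of controls, cut at about 140% in these data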
# FLuc inhib CS: firefly luciferase enzyme inhibitors, primary screen, artefact control for luciferase-based inhibitor screens, biochemical, luminescence, ATPLite; Luciferin 4-monooxygenase (Photinus pyralis), P08659; 10 min; inhibition, % at 10 µM; 200,000 compounds, 1.5% hits; AID 1006, 2008;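 active = inhibition above about 50% when tested at 10 µM, limit read from the data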
# STAT1 act conf: STAT1 signaling activators, confirmation, cell-based, HTS, luciferase reporter. 1,200 compounds, 97% hits. NIH 3T3 STAT1-luciferase reporter, IFN-gamma potentiation, luminescence; 100% = IFN-gamma EC80 alone, no compound. shares compounds with STAT1 activator. activation (% of control), % at 5.7 µM;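 active = activation above a set limit carried over from the earlier primary STAT1 screen, cut at about 140% in these data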;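 also: simple ratio to median IFN-gamma plus DMSO wells so 0% means no light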
# NFkB act: NF-kB reporter activators, TNF-alpha stimulated, counter-screen for STAT1 activator project, cell-based, HEK293T, luciferase luminescence; shares compounds with STAT1 activator; 1,200 compounds, 43% hits; 100% = TNF-alpha with vehicle only; AID 1306, 2008; activation (% of control), % at 5.7 µM;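 active = activation above the mean of solvent-only control wells plus 3 SD, set per campaign, cut at about 130% in these data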;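 also: TNF-alpha given at a submaximal dose yielding about 80% of full reporter signal; values are well signal over median control so 100% means no change and 0% no light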
# STAT3 act 2: STAT3 reporter activation by STAT1 hits, confirmation, counter-screen for STAT1 activator project, U3A cells, luciferase, luminescence; shares compounds with STAT1 activator; IL-6; cells lack STAT1; 100 = IL-6 alone, no compound effect; activation (% of control), % at 5.7 µM; 1,200 compounds, 46% hits; AID 1316, 2008;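 active = activation above the solvent-only control well mean plus 3 SD, set per plate batch, cut at about 110% in these data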;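 also: 0% = no luminescence and 100% = median IL-6 plus DMSO wells; higher means more STAT3 reporter activation so hits are non-selective activators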
# The depositor's hits bear a star; · = no result given. Only some compounds are listed: those with a hit (about 4.1% of all), similar ones and a draw of the others.
SMILES,NF-kB neuron act,FLuc act counter,STAT1 activator,APP 5'UTR act,FLuc inhib CS,STAT1 act conf,NFkB act,STAT3 act 2
O=C(Nc1ccc(N=Nc2ccccc2)cc1)c1ccccc1Cl,2.27,1,180.4*,158.1*,-3.9,204.4*,153.3*,119.7*
COc1ccc(C)cc1C1=Nc2ccccc2C1(C)C,1.02,1,90.2,-0.5,1.7,·,·,·
Cn1c(=O)c2c(ncn2CC(=O)Nc2cc(Cl)c(Cl)cc2Cl)n(C)c1=O,·,1,·,·,-2.7,·,·,·
Oc1csc(Cc2nc(-c3ccc(Br)cc3)cs2)n1,1.87,0.8,166.7*,50.0,22.0,177.0*,134.0*,123.5*
COC(=O)c1ccc(COc2ccc(C=O)cc2OC)o1,1.38,0.9,102.0,-2.4,5.7,·,·,·
C/C(NC1CCCCC1)=C(/C#N)C(=O)NCCN1CCOCC1,0.96,1,98.5,3.4,-2.3,·,·,·
S=C(c1ccc(-c2ccc(Br)cc2)o1)N1CCCCC1,5.64*,0.4,169.5*,158.7*,59.2*,210.5*,145.2*,113.7*
N#C/C(=C/c1ccc(N2CCCCC2)o1)C(=O)Nc1ccc(Cl)cc1,1.53,0.7,154.9*,35.5,31.1,182.5*,130.5,89.8
CN(C)c1ccc(/C=C/c2nnnn2-c2ccccc2)cc1,3.92*,0.9,171.8*,131.9,9.6,187.0*,133.9*,117.8*
COCCn1c(C)cc(C(=O)CSc2nc3ccccc3c(=O)n2Cc2ccco2)c1C,0.85,1,152.1*,181.0*,2.1,235.7*,149.0*,127.2*
O=C1CNC(=S)N1c1nc(-c2ccccc2)cs1,1.71,0.9,153.5*,55.8,11.9,188.2*,130.8,115.1*
O=C1N/C(=C\c2ccccc2)c2ccccc21,1.57,0.8,111.9,39.2,15.0,·,·,·
O=C(Nc1nc2ccccc2[nH]1)c1cccc([N+](=O)[O-])c1,·,0.8,156.5*,112.8,21.8,168.6*,124.7,119.6*
C/C(=N\Nc1nc(N2CCCCC2)nc(N2CCOCC2)n1)c1ccccc1O,0.45,1,106.5,-38.0,-3.3,·,·,·
CCOc1ccc(NC(=O)CN2CCN(CC(=O)Nc3ccc(Cl)c(C(F)(F)F)c3)CC2)cc1,0.46,1,96.5,·,-1.4,·,·,·
CCOc1c(Br)cc(C(N)=O)cc1OCc1ccccc1,1.01,1,103.5,0.3,0.3,·,·,·
O=C1CCCc2nc3c(cc21)C(O)Oc1ccccc1-3 (stereo not drawn),·,1,104.9,9.8,-1.4,·,·,·
COc1nc(C)nc2c1sc1nc3c(cc12)COC(C)(C)C3,2.58,1,136.8*,55.0,4.7,·,·,·
COCCn1c(C)cc(C2=NNC(=Nc3ccc(Cl)cc3Cl)SC2)c1C,1.01,1.1,101.7,-5.9,-5.4,·,·,·
O=C(c1ccc(Cl)s1)N1CCOCC1,1.1,1.1,90.3,3.0,-5.4,·,·,·
CCN(CC)CCOC(=O)c1ccc(NC(=O)c2cn(-c3ccccc3)nc2-c2cccs2)cc1,1.4,0.8,155.0*,26.7,17.2,125.2,119.6,95.0
S=C(c1ccc(-c2ccc(Cl)c(Cl)c2)o1)N1CCOCC1,5.33*,0.8,157.4*,133.5,20.3,201.8*,143.7*,118.8*
COc1ccc(/C(C)=N/Nc2ccc(C(=O)O)cc2)cc1OC,5.97*,0.9,156.6*,158.4*,9.4,189.8*,120.2,119.2*
Cc1ccc2nc(-c3ccc(NC(=O)CSc4ccccc4)cc3)[nH]c2c1,3.47*,0.9,162.8*,87.6,7.3,197.5*,107.5,106.6
CS(=O)(=O)c1cnc2c(-c3ccc(F)cc3)cnn2c1N,3.51*,0.5,161.9*,32.7,45.5,188.8*,125.4,106.2
SMILES,NF-kB neuron act,FLuc act counter,STAT1 activator,APP 5'UTR act,FLuc inhib CS,STAT1 act conf,NFkB act,STAT3 act 2
COC(=O)C(Cc1ccc(O)cc1)NC(=O)C(CC(=O)OC(C)(C)C)NC(=O)OC(C)(C)C (stereo not drawn),1.19,1.1,106.6,-18.9,-10.6,·,·,·
Cc1cc(C)cc(NC(=O)c2ccc([N+](=O)[O-])o2)c1,6.07*,1.1,161.9*,-70.7,-5.6,114.5,115.5,108.5
N/C(=N\OC(=O)c1ccc2c(c1)OCO2)c1ccc(Cl)cc1,5.91*,0.2,152.7*,101.0,83.8*,187.1*,129.9,102.5
CCN(CC(=O)NC(C)(C)C)C(=O)C(c1ccccc1)c1ccccc1,1.18,1,96.0,25.5,-3.4,·,·,·
O=C(c1ccc(F)cc1)c1cc2ccccc2o1,3.6*,0.7,156.7*,58.6,26.2,174.3*,129.3,102.9
O=C(NC1CC1)C1CCN(c2ncnc3c2sc2cccc(F)c23)CC1,0.95,1,91.4,1.4,0.6,·,·,·
O=C(NCC1CCCO1)C(c1ccc(F)cc1)N(Cc1ccc2c(c1)OCO2)C(=O)c1ccc(CN2CCOCC2)o1 (stereo not drawn),1.12,1,97.7,-2.4,-1.4,·,·,·
COc1ccc(CNC(=O)COC(=O)CCc2c[nH]c3ccccc23)cc1,1,1,99.0,-5.2,-3.2,·,·,·
CCOC(=O)c1c(C)n2c3c(cc(C)cc13)CCC2,1.29,1,99.3,9.6,-0.4,·,·,·
O=C(CSc1nc2ccccc2c(=O)n1NC(=O)c1ccccc1)c1ccccc1,2.03,0.9,150.7*,94.8,9.6,159.1*,125.1,124.9*
Clc1ccc(-c2nnc(-c3ccccc3Cl)o2)cc1,5.31*,0.3,161.4*,201.7*,74.3*,218.3*,122.9,94.8
Nc1ccc2nn(-c3ccccc3)nc2c1,3.04,0.4,154.7*,92.6,60.4*,203.2*,131.8,109.8

# Compound activity as filed in PubChem BioAssay.
